Laboratory results taken from article PMC11646436 (International Journal of Nanomedicine, 2024).

What was measured:
[1] = Tissue distribution in AsPC-1 tumor-bearing mice; type: in vivo, BALB/c nude mice; conditions: i.v. 38 μmol/kg
Procedure, shortened: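 BALB/c nude mice carrying subcutaneous AsPC-1 tumours (5×10^6 cells, right flank; 300–500 mm3) received one i.v. bolus at an equimolar 38 μmol/kg (parent drug 10 mg/kg; liposomal prodrug 19 mg/kg). After cardiac perfusion, tumour, heart, liver, spleen, lung, kidney and pancreas were collected at 0.5, 4, 8, 12 and 24 h. Parent nucleoside and prodrug were measured by LC-MS/MS.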

AsPC-1 cells [2] = experiment: MTT cytotoxicity assay; type: cell-based; conditions: Homo sapiens, ASPC1, 48 h, AsPC-1, 48 h incubation, 2×10^4 cells per well
Procedure, shortened: (§1)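 Seeding was 2×10^4 per well for AsPC-1 and 1×10^4 for PANC-1, BxPC-3, Mia PaCa-2 and SU.86.86; cells adhered for 24 h at 37°C in 5% CO2. Test compound was given at 0.01, 0.1, 1, 10 and 100 μM for 48 h. MTT (5 mg/mL stock in PBS) was added for 4 h, dissolved in DMSO, and read at 490 nm. Viability was calculated against drug-free cells and cell-free blanks. Mean ± SD, n = 3.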

[3] = test system: AsPC-1 subcutaneous xenograft; experiment: Pharmacodynamics in AsPC-1 subcutaneous xenograft model; type: in vivo, BALB/c nude mice
Procedure, shortened: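 Female BALB/c nude mice (18–20 g) received 5×10^6 AsPC-1 cells subcutaneously in the right flank. At ~100 mm3 they were sorted by volume and randomised into three groups. Dosing was i.v., Q3D × 6: 5% glucose vehicle, parent drug 10 mg/kg, or liposomal test compound 5 mg/kg. Tumour volume and body weight were followed throughout. Tumours were weighed on Day 30, one week after the last dose, and organs were taken for H&E. n = 5.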

SU.86.86 cells = experiment: MTT cytotoxicity assay; type: cell-based; conditions: Homo sapiens, SU.86.86, 48 h
Procedure, shortened: as §1

PANC-1 cells = experiment: MTT cytotoxicity assay; type: cell-based, Human
BxPC-3 cells = experiment: MTT cytotoxicity assay; type: cell-based; conditions: Homo sapiens, BXPC-3, 48 h
Procedure, shortened: as §1

AsPC-1 cells [4] = experiment: Cell cycle analysis by flow cytometry; type: cell-based, Human; conditions: AsPC-1, 10 μM, 24 h
Procedure, shortened: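 AsPC-1 cells were seeded at 5×10^5 per well in 6-well plates and exposed to 10 μM test compound. They were then fixed overnight in cold 70% ethanol, stained with propidium iodide containing RNase A in the dark at room temperature, and analysed by flow cytometry for cell-cycle phase percentages. Mean ± SD, n = 3.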

[5] = test system: AsPC-1-luc orthotopic xenograft; experiment: Pharmacodynamics in AsPC-1-luc orthotopic xenograft model; type: in vivo, BALB/c nude mice
Procedure, shortened: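 AsPC-1-luc cells were grown in RPMI-1640 with 10% FBS and 0.5 μg/mL puromycin. Under anaesthesia, 3×10^6 cells in 25 μL were injected into the pancreas of BALB/c nude mice. On day 7, luciferase substrate was given i.p. and mice were IVIS-imaged within 5 min, then grouped by bioluminescence. Dosing was i.v., Q3D × 6: 5% glucose, parent drug 10 mg/kg, or liposomal test compound 5 mg/kg. Mice were imaged on Days 17 and 27, followed by ex vivo organ imaging.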

AsPC-1 cells [6] = experiment: Transwell cell invasion assay; type: cell-based, Human; conditions: AsPC-1, 1 μM, 48 h
Procedure, shortened: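 AsPC-1 cells (1×10^4) were placed in serum-free medium in the upper chamber of 8-μm-pore transwells, with complete medium below, and treated with 1 μM test compound for 48 h. Cells on the upper membrane surface were swabbed off. Cells on the lower surface were stained with 0.5% crystal violet and counted per field under bright-field microscopy. Mean ± SD, n = 3.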

AsPC-1 cells [7] = experiment: Cellular accumulation by LC-MS/MS; type: cell-based, Human; conditions: AsPC-1, 10 μM, 48 h; Gem (Gem group), Gem and tcGem (LipotcGem group)
Procedure, shortened: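 AsPC-1 cells were seeded at 5×10^6 per 10 cm dish overnight and exposed to 10 μM test compound for 12, 24 or 48 h. Cells were washed, counted and sonicated at 4°C in methanol-water (1:1). Parent nucleoside and prodrug were quantified by LC-MS/MS on a C8 UPLC column. The gradient was water/acetonitrile with 0.1% formic acid at 0.2 mL/min.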

Mia PaCa-2 cells = experiment: MTT cytotoxicity assay; type: cell-based; conditions: Homo sapiens

concentration in tumors ([1]; 8 h, Gem (Gem group), Gem and tcGem (LipotcGem group)): 0.004 µmol/g
Gem concentration in tumor tissues and plasma over time [1]: undetectable beyond 8 h
SMILES: Nc1ccn([C@@H]2O[C@H](CO)[C@@H](O)C2(F)F)c(=O)n1 [Gem, Gemcitabine]
IC50 (AsPC-1 cells [2]): > 100 µM
tumor inhibition rate (TIR), tumor weight ([3]; Day 30, i.v. Q3D × 6, Gem 10 mg/kg, LipotcGem 5 mg/kg): 49%
tumor inhibition rate (TIR), tumor volume ([3]; i.v. Q3D × 6, Gem 10 mg/kg, LipotcGem 5 mg/kg): 50%
body weight ([3]; subcutaneous model, throughout treatment): No significant weight loss
IC50 (SU.86.86 cells): > 100 µM
IC50 (PANC-1 cells; Homo sapiens, PANC-1, 48 h): > 100 µM
cell viability (PANC-1 cells; PANC-1, lower cell densities and extended exposure time): above 50%
IC50 (BxPC-3 cells): 4.35 µM
Percentage of cells (%) S (AsPC-1 cells [4]): 35%
metastatic burden (bioluminescent signals, liver and intestine) ([5]; Day 27, ex vivo): moderate
tumor inhibition rate (TIR) ([5]; orthotopic model, i.v. Q3D × 6, Gem 10 mg/kg, LipotcGem 5 mg/kg): 50%
invading cells (AsPC-1 cells [6]): 129 ± 27 cells per field
intracellular accumulation (AsPC-1 cells [7]): 0.0015 nmol/10^6 cells
IC50 (Mia PaCa-2 cells; MIA PaCa-2, 48 h): > 100 µM
IC50 (Mia PaCa-2 cells; MIA PaCa-2, 72 h): 73.5 µM
